Assay results from different studies.
Target: Mitogen-activated protein kinase 3 (MAPK3, Homo sapiens, UniProt P27361)

| Structure (SMILES) | assay | setting | endpoint | result |
| --- | --- | --- | --- | --- |
| CN[C@@]1(c2ccccc2Cl)CCCCC1=O | enzyme activity, inhibitor | 30 µM | inhibition | -4% |
| Cc1nn(C)cc1-c1nc2c(N3CCN(Cc4ccc(Cl)cc4)CC3)c(Cl)cnc2[nH]1 | binding, competition with immobilised ligand | 1 µM | remaining binding | 100% |
| COc1cc(Nc2ncc(F)c(Nc3ccc4c(n3)NC(=O)C(C)(C)O4)n2)cc(OC)c1OC | binding, competition with immobilised ligand | 10 µM | inhibition | 0% |
| Nc1ncc(-c2nc(N3CCOCC3)nc(N3CCOCC3)n2)c(C(F)F)n1 | binding, competition with immobilised ligand | 10 µM | remaining binding | 89% |
| Cn1cncc1[C@@](O)(COc1ccc(C#N)cc1-c1ccc(OC(F)(F)F)cc1)c1ccc(C#N)cc1 | cell-free assay, competition with immobilised ligand | 1 µM | remaining binding | 83% |
| Cn1cc(-c2cc(F)cc(N3CCn4c(cc5c4CCCC5)C3=O)c2CO)cc(Nc2ccc(N3CCN(C4COC4)CC3)cn2)c1=O | enzyme activity, inhibitor | 0.1 µM | inhibition | 14% |
| COc1ncccc1-c1cnn2ccc(N3CCN(C(=O)OC(C)C)CC3)nc12 | binding, competition with immobilised ligand | 1 µM | remaining binding | 100% |
| CC(C)(C)c1cc(C=C(C#N)C#N)cc(Br)c1O | enzyme activity, inhibitor | 0.5 µM | remaining activity | 105% |
| N#CC1(c2ccccn2)CCN(Cc2cc(C(=O)O)c(=O)n3ccccc23)CC1 | cell-free assay, competition with immobilised ligand | 1 µM | remaining binding | 100% |
| C[C@@H](O)[C@H](N)C(=O)N1CCC[C@H]1C(=O)N1CCC[C@H]1C(=O)N[C@H](C(N)=O)[C@@H](C)O | enzyme activity, inhibitor | 30 µM | inhibition | 3% |
| O=c1[nH]c2ccccc2n1C1CCN(Cc2ccc(-c3[nH]c4cc5ncnc5cc4nc3-c3ccccc3)cc2)CC1 | cell-free assay | 0.5 µM | remaining signal | 118% |
